Kir21 inh = Kir2.1 (mouse) channel inhibition; HEK293-Kir2.1, FluxOR thallium flux fluorescence; active compounds read low; B-score at 10 µM; 310,000 compounds, 0.85% hits; AID 1672;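 active = fluorescence ratio B-score at or below minus 3 SD of library scores, with starting-brightness B-score within 2 SD, cut at about -4.2 in these data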;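 note: channel flux triggered by added potassium and thallium sulfate stimulus; B-score of peak minus minimum fluorescence over baseline after thallium stimulus; more negative B-score means stronger Kir2.1 block with less thallium influx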
KCNK9 block = inhibitors of human KCNK9 two-pore domain potassium channel; Q9NPC2; HEK293 KCNK9, FluxOR thallium flux fluorescence; active compounds read low; B-score at 10 µM; 310,000 compounds, 1.2% hits; AID 488922;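 active = ratio B-score over 3 SD below the library mean, with starting fluorescence within 5 SD of its mean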;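 note: negative B-score means less thallium flux so channel inhibition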
KCNQ1 inh = blocks the human KCNQ1 potassium channel; P51787; CHO-K1 KCNQ1, FluxOR thallium flux fluorescence; active compounds read high; B-score at 10 µM; 310,000 compounds, 1.3% hits;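 active = compounds whose thallium flux B-score, printed positive for inhibition, exceeds three library SD while starting fluorescence stays within three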;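 note: channel opened by potassium depolarization with thallium stimulus after 20 min compound exposure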
KCNK3 inh = human KCNK3 channel inhibition, primary screen | CHO-KCNK3 thallium flux, FluxOR fluorescence; active compounds read low | B-score at 10 µM | 340,000 compounds, 0.84% hits | AID 602410;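 active = B-score under library mean minus 4 SD, starting fluorescence ratio at most library mean plus 5 SD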;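 note: more negative B-score means stronger inhibition of thallium flux through KCNK3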
KCNQ1 pot = potentiators or activators of human KCNQ1 potassium channel | P51787 | CHO-K1 KCNQ1, thallium flux FluxOR fluorescence; active compounds read high | B-score at 10 µM | 310,000 compounds, 0.35% hits | AID 2648;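 active = fluorescence ratio B-score, a plate-corrected score, at least three library SD, with initial intensity B-score within 5 SD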
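System: Stable KCNQ1 CHO-K1 line | Incubation: 90 min dye loading and 20 min compound exposure, both at room temperature | Measure: Ratio B score | Medium: Assay buffer for compound exposure, DMSO matched across wells | Compound dosing: Single-concentration screen | Probe or stimulus: K+/Tl+ depolarizing stimulus | Measured by: Kinetic FluxOR fluorescence, 10 s baseline plus 110 s post-stimulus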
hERG protect = hERG (human) protection from proarrhythmic block. 310,000 compounds, 0.51% hits. Q12809. CHO-hERG, FluxOR thallium flux, dofetilide IC70 present. activation (rescue from dofetilide block), less the hit threshold, % at 10 µM. AID 1511;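 active = activation above the mean of controls blocked by dofetilide plus 5 SD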;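 note: thallium influx through hERG after potassium depolarization seen as dye fluorescence rise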
Target sequence (Q12809 whole entry, looked up): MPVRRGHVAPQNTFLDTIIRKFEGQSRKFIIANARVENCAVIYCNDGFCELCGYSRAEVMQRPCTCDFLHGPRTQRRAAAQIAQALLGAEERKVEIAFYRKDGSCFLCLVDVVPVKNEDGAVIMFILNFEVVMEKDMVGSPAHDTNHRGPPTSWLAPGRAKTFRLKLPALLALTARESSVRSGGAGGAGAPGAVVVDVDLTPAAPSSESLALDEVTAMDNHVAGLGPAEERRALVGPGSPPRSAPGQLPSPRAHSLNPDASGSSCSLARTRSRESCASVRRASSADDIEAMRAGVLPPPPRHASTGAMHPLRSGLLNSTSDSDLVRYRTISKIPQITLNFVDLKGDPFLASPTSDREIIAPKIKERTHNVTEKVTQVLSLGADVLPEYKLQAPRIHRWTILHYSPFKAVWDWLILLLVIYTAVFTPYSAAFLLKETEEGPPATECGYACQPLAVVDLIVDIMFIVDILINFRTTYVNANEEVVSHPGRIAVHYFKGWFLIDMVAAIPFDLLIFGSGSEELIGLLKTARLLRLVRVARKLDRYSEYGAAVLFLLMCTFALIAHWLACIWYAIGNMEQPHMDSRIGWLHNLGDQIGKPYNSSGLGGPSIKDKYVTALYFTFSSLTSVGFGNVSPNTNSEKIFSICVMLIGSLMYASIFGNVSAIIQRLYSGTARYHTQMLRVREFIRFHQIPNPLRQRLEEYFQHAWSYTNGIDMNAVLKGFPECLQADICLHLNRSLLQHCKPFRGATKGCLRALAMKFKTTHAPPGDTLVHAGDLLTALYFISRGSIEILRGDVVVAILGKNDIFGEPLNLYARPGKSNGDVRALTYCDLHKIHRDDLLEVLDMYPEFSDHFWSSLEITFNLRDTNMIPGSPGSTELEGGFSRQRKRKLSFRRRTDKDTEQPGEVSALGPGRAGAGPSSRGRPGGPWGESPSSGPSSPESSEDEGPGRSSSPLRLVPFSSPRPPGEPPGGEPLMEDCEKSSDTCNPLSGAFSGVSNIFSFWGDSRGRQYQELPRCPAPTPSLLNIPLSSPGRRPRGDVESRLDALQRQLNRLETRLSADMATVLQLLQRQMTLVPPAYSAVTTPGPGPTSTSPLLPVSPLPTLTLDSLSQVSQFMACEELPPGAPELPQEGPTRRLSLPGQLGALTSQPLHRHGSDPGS
KCNK9 block conf = confirmation of human KCNK9 potassium channel inhibitors; HEK293 KCNK9 cells, FluxOR thallium flux fluorescence; shares compounds with KCNK9 block; inhibition, % at 10 µM; 4,900 compounds, 43% hits;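 active = thallium signal inhibited by more than 5 SD of the compound-free buffer control wells, on both duplicate plates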
Kir2-1 spec = tests whether KCNK9 modulators also affect mouse Kir2.1. shares compounds with KCNK9 block. Kir2.1 cells, FluxOR thallium flux fluorescence. inhibition, % at 10 µM. 4,900 compounds, 4% hits. AID 492993;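 active = thallium signal drop more than 5 SD beyond the mean of the no-compound control wells, seen in both duplicate plates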;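 note: signal is fluorescence rise after thallium addition divided by baseline fluorescence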
HEK293 Tl ctr = second counter-screen for KCNK9 modulators: effect in non-induced cells. shares compounds with KCNK9 block. non-induced KCNK9-HEK293, FluxOR thallium flux. inhibition, % at 10 µM. 4,900 compounds, 40% hits;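 active = thallium signal drop beyond 5 SD of the untreated control mean, on both duplicate plates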
Large screens that a line does not name were inactive (follow-up assays come after a bar, where shown); ! = not confirmed by another sample. Shown are actives, neighbours in structure and some others; about 3.7% of the full set was active somewhere.

Cc1cc(C(=O)Cn2nc(C(=O)O)c3ccccc3c2=O)c(C)n1-c1ccc(OC(F)F)cc1	none | KCNK9 block conf inactive | Kir2-1 spec inactive | HEK293 Tl ctr inactive
Cc1ccc(C)c(NS(=O)(=O)c2cc(C(=O)Nc3ccccc3-c3ccccc3)ccc2C)c1	KCNK9 block -11.6, KCNK3 inh -9.86 | KCNK9 block conf 42.5% | Kir2-1 spec inactive | HEK293 Tl ctr 41.5%
O=C(c1ccccc1Cl)N1N=C(c2ccc(Br)cc2)CC1c1nc2ccccc2[nH]1 (stereo not given)	KCNK9 block -8.9 | KCNK9 block conf 36% | Kir2-1 spec inactive | HEK293 Tl ctr 30%
O=C(O)CN1C(=O)/C(=C\c2cccc(OCc3ccc(Cl)cc3)c2)SC1=S	none | KCNK9 block conf inactive | Kir2-1 spec inactive | HEK293 Tl ctr inactive
COc1ccc(/C=N/NC(=O)c2nc(-c3ccccc3)cc(-c3ccccc3)n2)cc1O	KCNK9 block -11 | KCNK9 block conf 68% | Kir2-1 spec inactive | HEK293 Tl ctr inactive
CCOC(CCn1c(SCc2cccc([N+](=O)[O-])c2)nc2ccccc2c1=O)OCC	KCNK9 block -15 | KCNK9 block conf 68% | Kir2-1 spec inactive | HEK293 Tl ctr 45%
COc1ccc(CNC(=O)c2ccc(CS(=O)(=O)Cc3ccccc3F)o2)cc1	none
CCCn1ncc(CN2CCC(N3CCC(C(=O)N4CCOCC4)CC3)CC2)c1C	none
CCn1cc(/C=C(\NC(=O)c2ccccc2F)C(=O)NCCN2CCOCC2)c2ccccc21	none | KCNK9 block conf inactive | Kir2-1 spec inactive | HEK293 Tl ctr inactive
CCOc1ccc2[nH]c(=O)c(CN(CCc3ccccc3)C(=O)N3CCCC3)cc2c1	none | KCNK9 block conf inactive | Kir2-1 spec inactive | HEK293 Tl ctr inactive
CC1(c2ccccc2)NC(=O)N(CC(=O)Nc2ccccc2C(=O)N2CCCCC2)C1=O (stereo not given)	none
CCOc1ccc(NS(=O)(=O)c2ccc(C(=O)N(C)Cc3cccc(OC)c3OC)cc2)cc1	none | KCNK9 block conf inactive | Kir2-1 spec inactive | HEK293 Tl ctr inactive
Cc1ccsc1CN(C(=O)c1ccc([N+](=O)[O-])cc1)C1CCS(=O)(=O)C1 (stereo not given)	none
CCC(SC1=NCCS1)C(=O)Nc1nnc(-c2ccccc2OC)s1 (stereo not given)	KCNK9 block -10 | KCNK9 block conf 30% | Kir2-1 spec inactive | HEK293 Tl ctr 34%
COc1c(-c2ccccc2)oc2c(ccc3occc32)c1=O	none (no result: Kir21 inh, KCNK9 block, KCNQ1 inh, KCNQ1 pot, hERG protect)
O=C(CN1CCN(c2ccc(C(F)(F)F)cn2)CC1)NCc1ccc2c(c1)OCO2	none
CCN(CC)c1ccc(/C=N/Nc2cccc(C)c2)c(O)c1	none | KCNK9 block conf inactive | Kir2-1 spec inactive | HEK293 Tl ctr inactive
CC(C)C(=O)N1CCN(c2ccccc2NC(=S)NC(=O)c2ccco2)CC1	none
Cc1cc(C(=O)CSc2nnnn2-c2ccc(O)cc2)c(C)n1Cc1ccc2c(c1)OCO2	KCNK9 block -9.8 | KCNK9 block conf 28% | Kir2-1 spec inactive | HEK293 Tl ctr inactive
CC(C)N(Cc1ccccc1)C(=O)CCc1ccccc1	none | KCNK9 block conf inactive | Kir2-1 spec inactive | HEK293 Tl ctr inactive
Cc1ccc(NC(=O)CN(C)C(=O)/C=C/c2ccc3c(c2)OCO3)cc1	none (no result: Kir21 inh, KCNK9 block, KCNQ1 inh, KCNQ1 pot, hERG protect)
CCOC(=O)C(CC)/C(C)=N/NC(=O)c1ccc([N+](=O)[O-])cc1 (stereo not given)	none
CN(C)NC1=CC(=[N+]2CCCC2)CC(C)(C)C1	none
COc1ccc(CCC(=O)N2CCCC(Nc3ccc(OC)cc3)C2)cc1 (stereo not given)	none | KCNK9 block conf inactive | Kir2-1 spec inactive | HEK293 Tl ctr inactive
CN(NS(=O)(=O)c1ccccc1)c1nc2ccccc2nc1C(F)(F)F	none
S=C(NCc1cccs1)Nc1cccc(Cl)c1	none
O=C(N/N=C\c1ccc(Cl)cc1)c1sccc1-n1cccc1	none
CC(C)(C)OC(=O)N[C@@H](Cc1ccccc1)C(=O)NCC1CCC(C(=O)N[C@@H](CC(=O)O)C(=O)O)CC1 (stereo not given in full)	none
CCn1nc(C)c(/C=N/NC(=O)c2ccc3c(c2)c(C)c(C)n3Cc2ccccc2)c1C	KCNK9 block -15 | KCNK9 block conf 54.5% | Kir2-1 spec inactive | HEK293 Tl ctr 28.5%
CCCC[C@@H]1C[C@H]1[C@@H](NC(=O)c1cccs1)c1ccc(Cl)cc1	KCNK9 block -10.6, KCNQ1 inh 10 (no result: KCNK3 inh) | KCNK9 block conf 52.0% | Kir2-1 spec inactive | HEK293 Tl ctr 50.5%
CN(Cc1ccc(F)cc1)C(=O)c1cccc(S(=O)(=O)N2CCN(Cc3ccccc3)CC2)c1	none
CCOC(=O)c1cc(-c2csc(COc3ccccc3)n2)on1	none
CCn1c(C)c(C(C)=O)c(N2CCN(C(c3ccccc3)c3ccccc3)CC2)nc1=S	KCNK9 block -9.1 | KCNK9 block conf inactive | Kir2-1 spec inactive | HEK293 Tl ctr inactive
Cc1ccc(C(=O)N2CCN(Cc3ccc4c(c3)OCO4)CC2)c(Cl)c1	none
O=C(COC(=O)/C=C/c1cccc(C(F)(F)F)c1)NCCN1C(=O)CSC1=O	none (no result: Kir21 inh, KCNK9 block, KCNQ1 inh, KCNQ1 pot, hERG protect)
COc1ccc(/C=C/C(=O)OCC(=O)Nc2c(C)cccc2C)cc1	none
COc1ccc(C(=O)C2CCCN(Cc3cccn3-c3nccs3)C2)cc1F (stereo not given)	none | KCNK9 block conf inactive | Kir2-1 spec inactive | HEK293 Tl ctr inactive
CCOC(=O)Cn1c(S(=O)(=O)Cc2ccc(F)cc2)nc(-c2ccccc2)c1-c1ccccc1	KCNK9 block -9.1 | KCNK9 block conf 34% | Kir2-1 spec inactive | HEK293 Tl ctr 39%
Cc1cccc(-n2c(Cc3ccccc3)nnc2SCc2ccc([N+](=O)[O-])cc2)c1	KCNK9 block -14 | KCNK9 block conf inactive | Kir2-1 spec inactive | HEK293 Tl ctr 41%
CCc1ccc(C(=O)N2CCC(c3nc4ccccc4s3)CC2)cc1	none | KCNK9 block conf inactive | Kir2-1 spec inactive | HEK293 Tl ctr inactive
Cc1ccc(S(=O)(=O)N(C)C)cc1NC(=O)c1cccnc1Oc1ccccc1	none
CCn1nc([N+](=O)[O-])c(C(C#N)c2nc3cc(C(F)(F)F)ccc3s2)c(Cl)c1=O (stereo not given)	Kir21 inh -5.52 | KCNK9 block conf inactive | Kir2-1 spec inactive | HEK293 Tl ctr inactive
CCNC(=S)SCCOc1ccc(C)cc1	none
O=C(Cn1cc(C(=O)c2cccs2)c2ccccc21)NC1CCCCC1	KCNK9 block -12 | KCNK9 block conf 53.5% | Kir2-1 spec inactive | HEK293 Tl ctr 28.0%
COc1cc(/C=C/CNC[C@H]2O[C@@H](n3ccc(=O)[nH]c3=O)[C@H](O)[C@@H]2O)ccc1O	none (no result: Kir21 inh, KCNK9 block, KCNQ1 inh, KCNQ1 pot, hERG protect)
CC(C(=O)Nc1ccc(Cl)cc1)N(C)Cc1cccs1 (stereo not given)	KCNK9 block -11 | KCNK9 block conf 56% | Kir2-1 spec inactive | HEK293 Tl ctr 25%

Bioassay records deposited in PubChem BioAssay by Johns Hopkins Ion Channel Center.
